Bounds are passed on as bounds.

Among the data in ChEMBL document CHEMBL4219251, “Synthesis and biological evaluation of 2,4-disubstituted phthalazinones as Aurora kinase inhibitors” (Bioorg Med Chem, 2018) are IC50 values, retold here.

The test system of the first test is HepG2. As to the kind of experiment: Antiproliferative activity against human HepG2 cells after 72 hrs by MTT assay. Conditions: Homo sapiens, HepG2, 72 h. It counts as functional, cell-based. Put shortly: (§1)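 Cells kept in RPMI-1640 with 10% FBS at 37 °C, 5% CO2. Seeded at 5×10^3 cells/well and grown 24 h, then exposed 72 h at 37 °C to five concentrations (0.01, 0.1, 1, 10, 100 μM) in medium. MTT added for 4 h, formazan dissolved in DMSO, absorbance read at 490 nm. IC50 taken from a log plot of percent of control vs concentration; means ± SD of triplicate experiments.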
As for `Cc1noc(C)c1-c1nn(Cc2ccc(C(=O)NC3CC3)cc2)c(=O)c2ccccc12`, the IC50 is > 100 µM.

Regarding `Cc1noc(C)c1-c1nn(Cc2ccc(C(=O)NC3CCCC3)cc2)c(=O)c2ccccc12`, the IC50 is > 100 µM.

`Cc1noc(C)c1-c1nn(Cc2ccc(C(=O)N3CCCCC3)cc2)c(=O)c2ccccc12` gave an IC50 of 97.3 µM.

As to `Cn1cc(-c2nn(Cc3ccc(C(=O)N4CCOCC4)cc3)c(=O)c3ccccc23)cn1`, the IC50 is > 100 µM.

For the compound `Cn1cc(-c2nn(Cc3ccc(C(=O)NC4CC4)cc3)c(=O)c3ccccc23)cn1`, the IC50 was > 100 µM.

Consider `O=C(NC1CCCCC1)c1ccc(Cn2nc(Nc3ccc(C(=O)N4CCOCC4)cc3)c3ccccc3c2=O)cc1`, for which the IC50 worked out at 40.4 µM. That is a double-digit micromolar value.

With `Cc1noc(C)c1-c1nn(Cc2ccc(C(=O)NC3CCN(C)CC3)cc2)c(=O)c2ccccc12`, the IC50 is > 100 µM.

`Cc1cc(Nc2nn(Cc3ccccc3)c(=O)c3ccccc23)n[nH]1`: the IC50 was 11.3 µM.

The test is the same for the next values; noted with them: hepg2.
Consider `Cc1noc(C)c1-c1nn(Cc2ccc(C(=O)NC3CC(C)(C)N([O])C(C)(C)C3)cc2)c(=O)c2ccccc12`, for which 85.1 µM corresponded to half-maximal inhibition (IC50).

The test system of the next test is HeLa. Kind of test: Antiproliferative activity against human HeLa cells after 72 hrs by MTT assay. Conditions: Homo sapiens, HeLa, 72 h. Format: functional, cell-based. Put shortly:
as §1
Take `Cc1noc(C)c1-c1nn(Cc2ccc(C(=O)NC3CC3)cc2)c(=O)c2ccccc12`: the IC50 is > 100 µM.

As to `Cc1noc(C)c1-c1nn(Cc2ccc(C(=O)NC3CCCC3)cc2)c(=O)c2ccccc12`, the IC50 was > 100 µM.

`Cc1noc(C)c1-c1nn(Cc2ccc(C(=O)N3CCCCC3)cc2)c(=O)c2ccccc12`: the IC50 is > 100 µM.

For the compound `Cn1cc(-c2nn(Cc3ccc(C(=O)N4CCOCC4)cc3)c(=O)c3ccccc23)cn1`, the IC50 was > 100 µM.

Turning to `Cn1cc(-c2nn(Cc3ccc(C(=O)NC4CC4)cc3)c(=O)c3ccccc23)cn1`, the midpoint of inhibition, the IC50, lay at 40 µM.

In the case of `O=C(NC1CCCCC1)c1ccc(Cn2nc(Nc3ccc(C(=O)N4CCOCC4)cc3)c3ccccc3c2=O)cc1`, the IC50 is 23.2 µM. This IC50 is about 1.7-fold lower than that of the compound before.

As to `Cc1noc(C)c1-c1nn(Cc2ccc(C(=O)NC3CCN(C)CC3)cc2)c(=O)c2ccccc12`, the IC50 is > 100 µM.

Turning to `Cc1cc(Nc2nn(Cc3ccccc3)c(=O)c3ccccc23)n[nH]1`, the IC50 amounted to 6.3 µM.

The test is the same for the next values; noted with them: hela.
Compound `Cc1noc(C)c1-c1nn(Cc2ccc(C(=O)NC3CC(C)(C)N([O])C(C)(C)C3)cc2)c(=O)c2ccccc12` returned an IC50 of 83.5 µM. In other words, the double-digit micromolar range.

Another test concerns A549. As to the kind of experiment: Antiproliferative activity against human A549 cells after 72 hrs by MTT assay. It counts as functional, cell-based. Conditions: Homo sapiens, A549, 72 h. Put shortly:
as §1
As to `Cc1noc(C)c1-c1nn(Cc2ccc(C(=O)NC3CC3)cc2)c(=O)c2ccccc12`, the IC50 was > 100 µM.

As to `Cc1noc(C)c1-c1nn(Cc2ccc(C(=O)NC3CCCC3)cc2)c(=O)c2ccccc12`, the IC50 is > 100 µM.

For the compound `Cc1noc(C)c1-c1nn(Cc2ccc(C(=O)N3CCCCC3)cc2)c(=O)c2ccccc12`, the IC50 came to 86.2 µM. This counts as double-digit micromolar.

Turning to `Cn1cc(-c2nn(Cc3ccc(C(=O)N4CCOCC4)cc3)c(=O)c3ccccc23)cn1`, the midpoint of inhibition, the IC50, lay at 73.3 µM.

`Cn1cc(-c2nn(Cc3ccc(C(=O)NC4CC4)cc3)c(=O)c3ccccc23)cn1` had an IC50 of 51.2 µM.

Compound `O=C(NC1CCCCC1)c1ccc(Cn2nc(Nc3ccc(C(=O)N4CCOCC4)cc3)c3ccccc3c2=O)cc1` came in with an IC50 of 64.3 µM.

For `Cc1noc(C)c1-c1nn(Cc2ccc(C(=O)NC3CCN(C)CC3)cc2)c(=O)c2ccccc12`, the IC50 was > 100 µM.

The compound `Cc1cc(Nc2nn(Cc3ccccc3)c(=O)c3ccccc23)n[nH]1` displayed an IC50 of 42.6 µM.

Staying with this test, now noted: a549.
Compound `Cc1noc(C)c1-c1nn(Cc2ccc(C(=O)NC3CC(C)(C)N([O])C(C)(C)C3)cc2)c(=O)c2ccccc12` returned a concentration for half-maximal inhibition (IC50) of 84.3 µM.

The subject of a further test is HCT-116. Kind of test: Antiproliferative activity against human HCT116 cells after 72 hrs by MTT assay. It counts as functional, cell-based. The settings on record: Homo sapiens, HCT-116, 72 h. Put shortly: as §1
On to `Cc1noc(C)c1-c1nn(Cc2ccc(C(=O)NC3CC3)cc2)c(=O)c2ccccc12`, for which the IC50 is > 100 µM.

Turning to `Cc1noc(C)c1-c1nn(Cc2ccc(C(=O)NC3CCCC3)cc2)c(=O)c2ccccc12`, the IC50 is > 100 µM.

On to `Cc1noc(C)c1-c1nn(Cc2ccc(C(=O)N3CCCCC3)cc2)c(=O)c2ccccc12`, for which the IC50 is > 100 µM.

Consider `Cn1cc(-c2nn(Cc3ccc(C(=O)N4CCOCC4)cc3)c(=O)c3ccccc23)cn1`, for which the IC50 was > 100 µM.

`Cn1cc(-c2nn(Cc3ccc(C(=O)NC4CC4)cc3)c(=O)c3ccccc23)cn1` displayed an IC50 of 20.1 µM.

Compound `O=C(NC1CCCCC1)c1ccc(Cn2nc(Nc3ccc(C(=O)N4CCOCC4)cc3)c3ccccc3c2=O)cc1` returned an IC50 of 48.2 µM. This IC50 is about 2.4-fold higher than that of the compound before.

`Cc1noc(C)c1-c1nn(Cc2ccc(C(=O)NC3CCN(C)CC3)cc2)c(=O)c2ccccc12` gave an IC50 of 84.9 µM.

For the compound `Cc1cc(Nc2nn(Cc3ccccc3)c(=O)c3ccccc23)n[nH]1`, the IC50 was 22.7 µM.

Staying with this test, now noted: hct-116.
As for `Cc1noc(C)c1-c1nn(Cc2ccc(C(=O)NC3CC(C)(C)N([O])C(C)(C)C3)cc2)c(=O)c2ccccc12`, 36.8 µM corresponded to half-maximal inhibition (IC50). In other words, the double-digit micromolar range.

For the next test, the system named is LoVo. As to the kind of experiment: Antiproliferative activity against human LoVo cells after 72 hrs by MTT assay. It counts as functional, cell-based. The settings on record: Homo sapiens, LoVo, 72 h. Put shortly:
as §1
Take `Cc1noc(C)c1-c1nn(Cc2ccc(C(=O)NC3CC3)cc2)c(=O)c2ccccc12`: the IC50 is > 100 µM.

In the case of `Cc1noc(C)c1-c1nn(Cc2ccc(C(=O)NC3CCCC3)cc2)c(=O)c2ccccc12`, the IC50 was > 100 µM.

For `Cc1noc(C)c1-c1nn(Cc2ccc(C(=O)N3CCCCC3)cc2)c(=O)c2ccccc12`, the IC50 is > 100 µM.

`Cn1cc(-c2nn(Cc3ccc(C(=O)N4CCOCC4)cc3)c(=O)c3ccccc23)cn1` yielded an IC50 of 52.3 µM. In other words, the double-digit micromolar range.

The compound `Cn1cc(-c2nn(Cc3ccc(C(=O)NC4CC4)cc3)c(=O)c3ccccc23)cn1` showed an IC50 of 48.2 µM.

`O=C(NC1CCCCC1)c1ccc(Cn2nc(Nc3ccc(C(=O)N4CCOCC4)cc3)c3ccccc3c2=O)cc1` gave an IC50 of 54.5 µM.

`Cc1noc(C)c1-c1nn(Cc2ccc(C(=O)NC3CCN(C)CC3)cc2)c(=O)c2ccccc12`: the half-maximal inhibitory concentration (IC50) is > 100 µM.

Consider `Cc1cc(Nc2nn(Cc3ccccc3)c(=O)c3ccccc23)n[nH]1`, for which it took 22.2 µM to reach half-maximal inhibition (IC50). This lies in the double-digit micromolar range.

The same test, now with this note: lovo.
Regarding `Cc1noc(C)c1-c1nn(Cc2ccc(C(=O)NC3CC(C)(C)N([O])C(C)(C)C3)cc2)c(=O)c2ccccc12`, it took 41.2 µM to reach half-maximal inhibition (IC50).
